Hits are enriched below; roughly 5.9% of the tested compounds scored in any of these assays.
HUVEC inhibit = human endothelial cell proliferation inhibition | HUVEC proliferation, CellTiter-Glo luminescence, 72 h; stronger effect = lower value | viability, % at 10 µM (by protocol) | 86,000 tested, 1.1% active | AID 648;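 active = viability at or below 30%; inactive = viability above 30%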;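 note: 100% = median luminescence of DMSO-only cell control wells on each plate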
Lung fibro prol = blocks proliferation of human lung fibroblasts; 85,000 tested, 1.1% active; viability, % at 10 µM; LL 47 human lung fibroblast viability, ATP luminescence; stronger effect = lower value; AID 719;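 active = viability at or below 50% in the single dose screen; inactive = viability above 50%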;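 note: compound exposure lasted 72 h before the ATP readout; 100% = median luminescence of untreated cell-only wells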
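Times – overnight cell rest, 72 h compound treatment at 37 °C · Test system – human lung fibroblast line LL 47, low passage · Amount – 1,150 cells in each well · Controls – cell-only wells, no compound · Doses – 0.1% DMSO in all compound wells · Measured by – CellTiter-Glo luminescence · Buffer or medium – IMEM plus 15% FBS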
MT1-MMP txn act = MT1-MMP promoter transcription activation; HT1080 MT1-MMP promoter luciferase reporter, luminescence, overnight; stronger effect = higher value; activation factor at 10 µM; 86,000 tested, 0.16% active;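 active = activation factor of at least 2 for MT1-MMP transcription at 10 µM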
Pyk2 oligo antag = blocks oligomerization of human Pyk2 in cells | Q293 cells, Pyk2 FERM NanoBiT luminescence; stronger effect = lower value | z-score (the deposit names both 25 µM and 10 µM) | 99,000 tested, 0.83% active | Q14289;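 active = Z-score of -3 or lower, scaled per plate to the spread of control and sample wells; inactive = z-score above -3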;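 note: negative z-score means lost luminescence so less FERM oligomerization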
Target sequence (Q14289 whole entry, looked up): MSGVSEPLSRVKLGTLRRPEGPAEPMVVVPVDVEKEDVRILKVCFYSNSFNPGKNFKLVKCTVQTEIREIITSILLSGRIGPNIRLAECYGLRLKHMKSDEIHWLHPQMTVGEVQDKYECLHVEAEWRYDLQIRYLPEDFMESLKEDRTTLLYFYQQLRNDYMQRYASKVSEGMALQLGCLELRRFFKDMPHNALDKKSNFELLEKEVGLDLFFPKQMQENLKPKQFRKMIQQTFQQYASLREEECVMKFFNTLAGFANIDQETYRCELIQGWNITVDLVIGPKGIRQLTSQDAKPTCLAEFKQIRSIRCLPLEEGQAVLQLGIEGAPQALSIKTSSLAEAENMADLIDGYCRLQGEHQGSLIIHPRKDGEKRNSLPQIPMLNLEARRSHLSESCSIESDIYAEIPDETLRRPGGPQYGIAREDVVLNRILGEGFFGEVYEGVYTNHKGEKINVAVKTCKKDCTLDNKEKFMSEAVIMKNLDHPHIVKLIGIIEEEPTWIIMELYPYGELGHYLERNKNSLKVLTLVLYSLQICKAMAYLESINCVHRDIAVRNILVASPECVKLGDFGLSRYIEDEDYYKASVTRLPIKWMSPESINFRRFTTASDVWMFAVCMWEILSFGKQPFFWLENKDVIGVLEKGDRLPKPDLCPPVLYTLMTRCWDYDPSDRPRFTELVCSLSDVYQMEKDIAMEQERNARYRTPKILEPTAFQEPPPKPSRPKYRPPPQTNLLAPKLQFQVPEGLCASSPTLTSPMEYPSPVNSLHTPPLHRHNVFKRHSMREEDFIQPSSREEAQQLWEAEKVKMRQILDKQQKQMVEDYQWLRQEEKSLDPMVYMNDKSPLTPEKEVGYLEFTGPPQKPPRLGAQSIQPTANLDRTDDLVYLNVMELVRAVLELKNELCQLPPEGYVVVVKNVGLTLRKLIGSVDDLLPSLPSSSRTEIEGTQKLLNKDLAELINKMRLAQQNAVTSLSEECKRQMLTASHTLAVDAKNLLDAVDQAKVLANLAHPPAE
H69AR growth 86K = blocks growth of human H69AR lung tumor cells. 85,000 tested, 6% active. AID 598. viability, % at 10 µM. H69AR lung tumor viability, ATP luminescence, 72 h; stronger effect = lower value;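 active = viability at or below 40%; inactive = viability above 40%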;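 note: multidrug resistant small cell line overexpressing MRP-1 efflux transporter; 100% = mean luminescence of untreated control wells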
Jurkat tox 60K = reduces viability or proliferation of Jurkat cells | inhibition, % at 4 µM | 56,000 tested, 1.2% active | Jurkat E6.1 viability, ATP luminescence, 48 h | AID 463;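 active = inhibition above the mean inhibition of all tested compounds plus 3 SD, cut at about 28% in these data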
An asterisk follows results filed as active.

Results for O=C(NCc1cccnc1)NC1(C(F)(F)F)Oc2ccc(Cl)cc2O1 (centres undefined) ?
HUVEC inhibit: 51.3; Lung fibro prol: 69.7; MT1-MMP txn act: 1.1; H69AR growth 86K: 31.2*; Jurkat tox 60K: 44.7*

Results for c1ccc(-c2nc(Sc3ncnc4c3cnn4-c3ccccc3)n[nH]2)cc1 ?
HUVEC inhibit: 92.5; Lung fibro prol: 104.1; MT1-MMP txn act: 1.2; H69AR growth 86K: 27.1*; Jurkat tox 60K: -4.9

What do the screens show for `OC1(c2cccc(C(F)(F)F)c2)CCN(c2ncnc3c2[nH]c2ccccc23)CC1`?
HUVEC inhibit: 46.0; Lung fibro prol: 81.5; MT1-MMP txn act: 1.3; Pyk2 oligo antag: -0.27; H69AR growth 86K: 19.5*

What do the screens show for `CCNc1nc(NC(C)C)nc(N(C#N)CCOc2ccccc2)n1`?
HUVEC inhibit: 92.7; Lung fibro prol: 87.7; MT1-MMP txn act: 1.3; Pyk2 oligo antag: -2.1; H69AR growth 86K: 27.4*

How did CC(C)OC(=O)c1nnn(-c2nonc2N)c1CSc1ccccn1 do in these assays?
HUVEC inhibit: 98.6; Lung fibro prol: 97.9; MT1-MMP txn act: 1.1; Pyk2 oligo antag: -2.12; H69AR growth 86K: 96.4; Jurkat tox 60K: -4.1

Results for COc1ccccc1N1CCN(C(=O)CSc2nc(C)c(Cc3ccccc3)c(=O)[nH]2)CC1 ?
HUVEC inhibit: 88.7; Lung fibro prol: 104.1; MT1-MMP txn act: 1.1; Pyk2 oligo antag: -0.71; H69AR growth 86K: 101.0; Jurkat tox 60K: 0.7

Results for CCOc1ccc(C(=O)CCc2nc3ccccc3s2)cc1 ?
Pyk2 oligo antag: -3.3*

Results for COc1ccc(Br)cc1/C=N/NC(=O)CNC(=O)/C=C/c1ccccc1 ?
Pyk2 oligo antag: -0.56

What do the screens show for `CN(Cc1cccs1)S(=O)(=O)c1cccs1`?
HUVEC inhibit: 100.7; Lung fibro prol: 101.3; MT1-MMP txn act: 1.1; Pyk2 oligo antag: 0; H69AR growth 86K: 90.3; Jurkat tox 60K: -5.2

Results for COc1ccc(C(=O)c2oc3ccccc3c2NC(C)=O)cc1 ?
HUVEC inhibit: 105.9; Lung fibro prol: 95.2; MT1-MMP txn act: 0.9; Pyk2 oligo antag: -1.37; H69AR growth 86K: 89.6

What do the screens show for `O=C(CN1CCN(C(c2ccccc2)c2ccccc2)CC1)NC(=O)NCc1ccco1`?
MT1-MMP txn act: 1.2; Pyk2 oligo antag: -0.99; Jurkat tox 60K: -0.8

What do the screens show for `c1ccc(Oc2cccc(OCCCCSc3ncccn3)c2)cc1`?
HUVEC inhibit: 115.2; Lung fibro prol: 100.4; MT1-MMP txn act: 1.1; Pyk2 oligo antag: -3.3*; H69AR growth 86K: 91.1

What do the screens show for `c1ccc(C2=Nn3c(nnc3-c3ccncc3)SC2)cc1`?
HUVEC inhibit: 77.5; Lung fibro prol: 106.1; MT1-MMP txn act: 1.3; Pyk2 oligo antag: -0.4; H69AR growth 86K: 80.8; Jurkat tox 60K: -15.2

What do the screens show for `Cn1c(SCC(=O)Nc2ccccc2F)nnc1-c1cc2ccccc2o1`?
HUVEC inhibit: 92.6; Lung fibro prol: 97.1; MT1-MMP txn act: 1.1; Pyk2 oligo antag: 1.49; H69AR growth 86K: 105.7

Results for O=C(O)C(=O)/C(=C\c1cccc2ccccc12)c1ccc2ccccc2n1 ?
HUVEC inhibit: 67.8; Lung fibro prol: 92.0; MT1-MMP txn act: 1.1; Pyk2 oligo antag: -0.11; H69AR growth 86K: 18.1*

What do the screens show for `O=C(CSc1nnc(-c2cccnc2)n1-c1ccccc1)Nc1ccc2c(c1)OCO2`?
HUVEC inhibit: 96.4; Lung fibro prol: 87.0; MT1-MMP txn act: 1.1; Pyk2 oligo antag: 1.63; H69AR growth 86K: 34.9*; Jurkat tox 60K: -1.8

What do the screens show for `CC1=C(C(=O)NCc2ccccc2)C(c2cccs2)n2ncnc2N1` (centres undefined)?
HUVEC inhibit: 81.5; Lung fibro prol: 89.6; MT1-MMP txn act: 1.1; Pyk2 oligo antag: 1.68; H69AR growth 86K: 84.1; Jurkat tox 60K: 5.9

What do the screens show for `COc1cc(OC)cc(C(=O)NC2CCN(CC(=O)Nc3cccc4ccccc34)CC2)c1`?
HUVEC inhibit: 81.3; Lung fibro prol: 106.2; MT1-MMP txn act: 1.1; Pyk2 oligo antag: 0.19; H69AR growth 86K: 38.8*

What do the screens show for `O=C(CS(=O)(=O)Cc1ccccc1)Nc1nc2c(s1)CCCC2`?
HUVEC inhibit: 92.4; Lung fibro prol: 99.9; MT1-MMP txn act: 1.1; Pyk2 oligo antag: -0.3; H69AR growth 86K: 87.9; Jurkat tox 60K: 0.9

Results for CN1CCN(S(=O)(=O)c2ccc(Br)c3nsnc23)CC1 ?
HUVEC inhibit: 100.5; Lung fibro prol: 89.5; MT1-MMP txn act: 1.2; Pyk2 oligo antag: 1; H69AR growth 86K: 2.9*

How did CS(=O)(=O)N(CC(=O)Nc1ccccc1C(=O)NCc1ccco1)c1ccc2c(c1)OCCO2 do in these assays?
HUVEC inhibit: 83.1; Lung fibro prol: 85.9; MT1-MMP txn act: 1; Pyk2 oligo antag: -0.8; H69AR growth 86K: 26.3*

How did CCC1(C)Cc2c(sc3nc(SC)n(Cc4ccccc4)c(=O)c23)CO1 (centres undefined) do in these assays?
HUVEC inhibit: 123.4; Lung fibro prol: 94.0; MT1-MMP txn act: 1.6; Pyk2 oligo antag: 0.62; H69AR growth 86K: 97.4

How did CCOc1cc(C)c(S(=O)(=O)Nc2ccc3cn[nH]c3c2)cc1C do in these assays?
Pyk2 oligo antag: -1.69

Results for COc1ccc(NC(=O)CN(Cc2ccccc2)S(C)(=O)=O)cc1 ?
HUVEC inhibit: 92.2; Lung fibro prol: 100.5; MT1-MMP txn act: 1.1; Pyk2 oligo antag: 0.55; H69AR growth 86K: 99.6

What do the screens show for `c1ccc(Cn2nnnc2C(c2cccs2)N2CCCCCC2)cc1` (centres undefined)?
HUVEC inhibit: 89.0; Lung fibro prol: 82.1; MT1-MMP txn act: 1.2; Pyk2 oligo antag: -1; H69AR growth 86K: 21.9*; Jurkat tox 60K: 0.5

Results for Cc1ccc(S(=O)(=O)Nc2ccc3c(c2)nc(CN2CCCC2)n3C)cc1 ?
HUVEC inhibit: 92.0; Lung fibro prol: 91.9; MT1-MMP txn act: 1; Pyk2 oligo antag: 0.17; H69AR growth 86K: 81.5

Results for CCOC(=O)c1ccc2ncc(C(=O)OCC)c(NCc3ccco3)c2c1 ?
HUVEC inhibit: 65.2; Lung fibro prol: 105.1; MT1-MMP txn act: 1.1; Pyk2 oligo antag: 0.46; H69AR growth 86K: 36.2*; Jurkat tox 60K: -3.1

What do the screens show for `CC(O)/C=C/c1ccc2ccccc2n1` (centres undefined)?
HUVEC inhibit: 70.4; Lung fibro prol: 70.8; MT1-MMP txn act: 1.2; Pyk2 oligo antag: -0.38; H69AR growth 86K: 23.4*; Jurkat tox 60K: 15.0

What do the screens show for `O=C(NCCN1CCOCC1)NC1(C(F)(F)F)Oc2ccccc2O1`?
HUVEC inhibit: 70.2; Lung fibro prol: 88.3; MT1-MMP txn act: 1.2; Pyk2 oligo antag: 0.73; H69AR growth 86K: 18.5*

What do the screens show for `CCn1c(SCC(=O)N2CCN(c3ccc(Cl)cc3)CC2)nc2ccccc2c1=O`?
HUVEC inhibit: 104.8; Lung fibro prol: 102.4; MT1-MMP txn act: 1.4; Pyk2 oligo antag: 0.35; H69AR growth 86K: 92.1; Jurkat tox 60K: -4.0

How did COc1ccccc1N(C)S(=O)(=O)c1ccc(C(=O)NC2=NCCS2)cc1 do in these assays?
HUVEC inhibit: 106.6; Lung fibro prol: 105.0; MT1-MMP txn act: 1.3; Pyk2 oligo antag: -2.21; H69AR growth 86K: 81.1

Source: PubChem
